Measurements taken from ChEMBL document CHEMBL1800044, “Structure-based design of novel boronic acid-based inhibitors of autotaxin” (J Med Chem, 2011).

The compounds below were run against Autotaxin (Homo sapiens, UniProt Q13822) (assay: Inhibition of 6x-histidine-tagged human recombinant ATX expressed in HEK293 cells assessed as choline release using lysophosphatidylcholine as substrate after 4 hrs by choline release assay).
How it was run: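 Recombinant ATX at 10 nM final (~20 nM in enzyme half) in 50 mM Tris-HCl pH 7.4, 0.01% Triton X-100, inhibitor added in DMSO. LPC (18:1) at 40 μM final, buffer with 10 mM MgCl2 and 10 mM CaCl2. Ten concentrations, 0.01–30 μM. Controls were DMSO alone and LPC without enzyme.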

Row | SMILES | IC50 [nM]
1 | O=C1SC(Cc2ccc(OCc3ccc(B(O)O)cc3)cc2)C(O)N1Cc1ccc(F)cc1 (centres undefined) | 1590
2 | O=C1S/C(=C\c2ccc(/C=C/c3ccc(B(O)O)cc3)cc2)C(=O)N1Cc1ccc(F)cc1 | > 5000
3 | O=C(Nc1ccc(/C=C2\SC(=O)N(Cc3ccc(F)cc3)C2=O)cc1)c1ccc(B(O)O)cc1 | 10
4 | O=C1[C@H]2Cc3ccc(OCc4ccc(B(O)O)cc4)cc3CN2C(=O)N1Cc1ccc(F)cc1 | 59
5 | CN1C(=O)N(Cc2ccc(F)cc2)C(=O)/C1=C\c1ccc(OCc2ccc(B(O)O)cc2)cc1 | 5.3
6 | O=C(NCc1ccc(B(O)O)cc1)c1ccc(/C=C2\SC(=O)N(Cc3ccc(F)cc3)C2=O)cc1 | 71
7 | O=c1sc(Cc2ccc(OCc3ccc(B(O)O)cc3)cc2)cn1Cc1ccc(F)cc1 | 683
8 | O=C(Nc1ccc(B(O)O)cc1)c1ccc(/C=C2\SC(=O)N(Cc3ccc(F)cc3)C2=O)cc1 | 147
9 | O=C1[C@@H]2Cc3ccc(OCc4ccc(B(O)O)cc4)cc3CN2C(=O)N1Cc1ccc(F)cc1 | 55
10 | O=C1C/C(=C\c2ccc(OCc3ccc(B(O)O)cc3)cc2)C(=O)N1Cc1ccc(F)cc1 | 7.3
11 | O=C1SC(Cc2ccc(OCc3ccc(B(O)O)cc3)cc2)C(=O)N1Cc1ccc(F)cc1 (centres undefined) | 25
12 | O=C1S/C(=C\c2ccc(NCc3ccc(B(O)O)cc3)cc2)C(=O)N1Cc1ccc(F)cc1 | 8.3
13 | O=C1N/C(=C\c2ccc(OCc3ccc(B(O)O)cc3)cc2)C(=O)N1Cc1ccc(F)cc1 | 26
14 | CN1C(=O)N(Cc2ccc(F)cc2)C(=O)/C1=C/c1ccc(OCc2ccc(B(O)O)cc2)cc1 | 6.7
